Compound activity as filed in PubChem.
Compounds with a hit are over-represented: about 3.6% of the library has one in this group of screens.
MITF act – MITF TRPM1 promoter activation in melanoma cells; SK-MEL-5 TRPM1-promoter luciferase, 24 h; % of positive control, neutral wells = 0; activation, % at 12.5 µM; 0.75% of 300,000 active;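 active = mean activation of at least 80% with every replicate also reaching 80%; inconclusive = mean reaches 80% but some replicate falls short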;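 note: 0% = neutral control wells and 100% = parthenolide positive control wells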
Wnt act – Wnt/beta-catenin pathway activation. Wnt/beta-catenin reporter cell assay, activator, plate reader. 1.2% of 300,000 active. activation, % at 9.35 µM; in the data active = activation above about 30%, passing the limit was not always enough; inconclusive = no clear call, values can overlap the other calls;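 note: 0% = neutral control wells and 100% = positive control wells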
SR-BI HDL uptake – inhibitors of mouse SR-BI mediated HDL lipid uptake; ldlA[mSR-BI] CHO cells, DiI-HDL uptake fluorescence, 3 h; inhibition, % at 12.5 µM; 0.96% of 320,000 active; AID 488896;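 active = mean replicate inhibition of at least 70% and a set share of replicates each scoring 70 or more; inconclusive = meets just one of the two criteria; inactive = fails both criteria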;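 note: 0% = median of neutral control wells and 100% = median of positive control wells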
Target sequence (Q61009 whole entry, looked up): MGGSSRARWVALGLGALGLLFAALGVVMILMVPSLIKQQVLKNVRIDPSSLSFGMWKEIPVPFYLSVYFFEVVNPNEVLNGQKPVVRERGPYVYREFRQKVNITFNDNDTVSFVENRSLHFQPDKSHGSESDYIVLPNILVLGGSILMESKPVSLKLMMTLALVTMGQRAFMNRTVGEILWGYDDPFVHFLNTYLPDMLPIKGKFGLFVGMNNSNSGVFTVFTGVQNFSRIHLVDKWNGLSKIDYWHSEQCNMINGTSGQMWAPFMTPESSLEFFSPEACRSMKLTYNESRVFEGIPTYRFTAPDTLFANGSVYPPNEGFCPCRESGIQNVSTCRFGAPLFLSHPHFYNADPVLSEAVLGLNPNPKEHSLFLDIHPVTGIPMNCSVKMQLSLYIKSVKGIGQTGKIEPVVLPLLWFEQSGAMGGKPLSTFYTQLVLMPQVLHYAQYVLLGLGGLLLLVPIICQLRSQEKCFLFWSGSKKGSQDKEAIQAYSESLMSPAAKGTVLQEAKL
SR-BI uptake up – SR-BI HDL lipid transfer activation; CHO ldlA[mSR-BI] cells, DiI-HDL uptake fluorescence, 3 h; 100 = double the neutral-control signal; activation, % at 12.5 µM; 0.096% of 320,000 active; AID 504775;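 active = mean replicate activation of at least 60% and every replicate at or above 60%; inconclusive = mean or all-replicate condition met, but not both; inactive = mean below 60% and not all replicates reaching 60%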;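 note: 0% = median plate neutral-control signal and 100% = twice that signal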
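system = CHO ldlA[mSR-BI] cells, LDL receptor-null, SR-BI overexpressing | medium = Ham's F12 with 0.5% BSA, HEPES 25 mM, pH 7.4 | probe or stimulus = DiI-HDL 10 µg/mL | compound dosing = single-point compound dose | incubation = compound exposure 3 h, 37 °C | technique = DiI fluorescence, bottom read | read-out = cell-associated DiI fluorescence as measure of HDL uptake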
HSF-1 act – increases HSF-1 driven luciferase reporter signal | 1.7% of 300,000 active | activation, % at 9 µM | AID 504408 | NIH3T3-HGL HSF-1 luciferase reporter, MG132, 8 h; 100% = twice DMSO control signal;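 active = mean replicate activation of at least 50% with a set share of replicates each reaching 50%; inconclusive = only one of those two conditions met; inactive = mean below 50% and too few replicates reaching it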;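 note: 0% = median of the neutral control wells and 100% = twice that signal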
Starred values were filed as active, the others as inactive; ? = inconclusive; / = no result given.

SMILES	MITF act	Wnt act	SR-BI HDL uptake	SR-BI uptake up	HSF-1 act
N#Cc1ccccc1CSc1nnc(-c2ccncc2)o1	57	/	-12	12	60*
CCn1nc(C(=O)NNC(=O)COc2ccccc2C)c2ccccc2c1=O	-3	-2	-2	2	57*
COc1ccc(-n2cnc3sc(-c4ccccc4)cc3c2=O)cc1	124*	/	11	-11	?
O=C(NCc1ccccc1)c1cc(C2CCCN(C(=O)C3CCCCC3)C2)on1 (stereo not given)	/	-3	/	/	/
CCc1sc(C(=O)N(CCOC)c2c(N)n(Cc3ccccc3)c(=O)[nH]c2=O)cc1C	/	-1	/	/	/
COC(=O)c1ccc(COC(=O)c2ccc(C)c(S(=O)(=O)N3CCCCC3)c2)cc1	96*	9	19	-19	/
CCSC1(SCC)N=C(N)C2(C#N)C(c3ccc(F)cc3)C12C#N (stereo not given)	-82	/	-7	7	82*
O=c1c2ccccc2nc(COc2ccccc2)n1/N=C/c1cc([N+](=O)[O-])ccc1O	-42	0	130*	-130	19
Nc1nc(-c2ccc(NC(=O)c3ccco3)cc2)cs1	-6	42*	12	-12	25
O=C(O)c1ccc(-c2noc(-c3cccc(F)c3)n2)cc1	53	45*	-9	9	21
O=S(=O)(Nc1ncccn1)c1ccc(NC(=S)Nc2ccc(Cl)cc2)cc1	6	6	/	/	56*
COC(=O)[C@]12C[C@H](CC(=O)N3CCSCC3)C(=O)N(Cc3ccccc3)C1=C[C@H](C(C)C)O[C@@H]2C1CC1	/	-5	/	/	/
O=C(O)c1ccc(-n2c(/C=C/c3cccc([N+](=O)[O-])c3)nc3ccccc3c2=O)cc1	-2	-1	0	0	0
Cn1cc(-c2ccc(C(=O)Nc3cccc(Oc4ccccc4)c3)c3occc23)cn1	/	0	/	/	/
CCN(CCCNC(=O)CCCCn1c(=O)[nH]c2ccccc2c1=O)c1ccccc1	/	1	8	-8	74*
O=C(Nc1cccnc1)OCc1ccccc1	/	0	-2	2	9
O=C(NCCn1cccn1)C1CCC(=O)N(CCc2cccc(F)c2)C1 (stereo not given)	-10	2	-10	10	51*
C=CCN=C1NC(c2ccccc2)C(C(=O)OC)=C(C)N1C (stereo not given)	/	3	/	/	/
Cc1nc(N2CCC(C)CC2)c2c(C)c(C(=O)Nc3cccc(C(F)(F)F)c3)sc2n1	1	0	87*	-87	59*
CCc1c(C)c(C#N)c2nc3ccccc3n2c1Cl	/	/	/	/	435*
Cc1ccc(C(=O)NCC(C)NC(=O)c2ccc(C)c([N+](=O)[O-])c2)cc1[N+](=O)[O-] (stereo not given)	/	-3	13	-13	88*
O=C(COc1ccc(Br)cc1CO)Nc1ccccc1F	102*	2	-10	10	13
O=C(c1cccc(Br)c1)c1coc2ccc(O)cc12	90*	-4	16	-16	/
CCN(CC)C(=O)C1=C(C)N(CCCOC)C(=O)C(CC(=O)NCc2ccco2)C1 (stereo not given)	/	-2	/	/	/
COc1cccc(NC(=O)N(C)C[C@H]2OCc3cn(nn3)CCCC(=O)N([C@@H](C)CO)C[C@@H]2C)c1	/	1	/	/	/
SMILES	MITF act	Wnt act	SR-BI HDL uptake	SR-BI uptake up	HSF-1 act
O=C(O)c1cc(N/N=C/c2ccncc2)ccc1Cl	-15	2	-19	19	-1
CCCCCCN1C[C@@H](O)[C@H](n2cc(C3CC3)nn2)C[C@@H]1c1ccc(C)cc1	/	-2	/	/	/
O=C(NCc1cccc2[nH]ccc12)C1CCC(=O)N(CCc2ccccc2)C1 (stereo not given)	4	-1	-120	120*	1
COc1ccc(N2C(=O)C(Cl)=C(N3CCOCC3)C2=O)cc1	/	5	27	-27	4
Cc1ccsc1CN(C)C(=O)c1cc(S(=O)(=O)N2CCOCC2)ccc1N1CCCC1	7	44*	-9	9	/
O=C(Nc1ccccc1)Nc1nnc(-c2cccs2)s1	73	29	-4	4	/
COc1ccc(CC(=O)Nc2ccccc2C(=O)N2CCOCC2)cc1	-7	/	-4	4	-8
CC/C(=N/NC(=O)c1ccc2c(c1)OCO2)c1ccccc1O	-14	24	100*	-100	-10
Cc1cccc(NC(=O)CNC(=O)c2ccc(S(=O)(=O)NCc3ccco3)cc2)c1C	/	1	/	/	/
Cc1ccc(S(=O)(=O)N2CCC(C(=O)NNC(=O)c3ccccc3O)CC2)cc1	-6	-7	81*	-81	-3
O=C1/C(=C\c2ccccc2)CCc2c1[nH]c1ccccc21	52	39*	17	-17	109*
O=C(COC(=O)c1ccc(Cl)nc1)c1ccc2c(c1)OCCO2	62	19	-11	11	65*
O=c1oc(CCCO)cc2ccc(C#Cc3cccnc3)cc12	46	22	3	-3	/
CCC(=O)N1CCC1(C)C(=O)Nc1ncc(C)s1 (stereo not given)	/	-1	/	/	/
CC1=C(/C=C/C(=O)O)C(C)(C)CCC1	/	-5	-54	54	65*
C/C(=C\C(=O)c1ccc(C)cc1)NCc1ccc(F)cc1	3	2	-12	12	6
Cc1ccc(/C(N)=N/OC(=O)c2ccc(F)cc2)cc1	56	/	11	-11	?
Cn1cnnc1SC1c2cccc3cccc(c23)C1NS(=O)(=O)c1ccccc1 (stereo not given)	4	-4	-13	13	24
CCc1nc2c(OCc3ccccc3)cccn2c1N(C)C(=O)c1ccc2c(c1)OCO2	/	-3	/	/	/
Cc1cc(C)c(CN2CCN(C(=O)Cn3cnc(C(=O)Nc4ccc(C)c(C)c4)n3)CC2)c(C)c1	0	-2	10	-10	/
CCCSc1ccc([C@H]2N[C@@](CC(C)C)(C(=O)OC)[C@H]3C(=O)N(C)C(=O)[C@@H]23)cc1	13	-4	74*	-74	-20
O=C(OCCc1ccccc1)c1cc(O)c(O)c(O)c1	42	51*	-8	8	17
CCC(=O)NC(=S)Nc1ccc(NC(=O)COc2ccc(Cl)c(C)c2)cc1	8	10	67	-67	79*
COc1c(Cl)cccc1-c1cn2ccc(C)cc2n1	69	57*	12	-12	58*
CC(/C=N/NC(=O)c1cccnc1)=C\c1ccccc1	55	35*	8	-8	39
SMILES	MITF act	Wnt act	SR-BI HDL uptake	SR-BI uptake up	HSF-1 act
COC(=O)C[C@@H]1CC[C@H](NC(=O)Nc2ccc(F)cc2)[C@@H](CO)O1	/	-2	/	/	/
CC(C)C(NC(=O)C12CC3CC(CC(C3)C1)C2)C(=O)N/N=C/C1=C(N2CCOCC2)C(=C\c2cccc([N+](=O)[O-])c2)/CC1 (stereo not given)	-6	0	85*	-85	14
O=C(NCc1ccco1)c1ccc(S(=O)(=O)N2CCCc3ccccc32)cc1	3	-7	76*	-76	42
COC(=O)c1c(C)[nH]c(C(=O)C(C)OC(=O)C2CC2C)c1C (stereo not given)	4	6	15	-15	/
CN1c2ccsc2C(O)=C(C(=S)Nc2ccccc2)S1(=O)=O	-1	7	-15	15	-1
Cn1c(-c2ccccc2)c(Sc2ccccc2)c2cc(-c3ccc4[nH]ccc4c3)ccc21	/	-3	/	/	/
Cc1cc(Cl)ccc1OCCCC(=O)N1CCCCC1	100*	/	20	-20	15
COc1ccc(/C=C/C(=O)OC(C)C(=O)c2ccccc2)cc1OC (stereo not given)	11	3	29	-29	-3
N#Cc1ccccc1OCC(=O)NC(=O)NCc1ccccc1	-1	0	-11	11	8
